42 molecules from ChEMBL document CHEMBL1155541, “Discovery of 6-chloro-2-trifluoromethyl-7-aryl-7H-imidazo[1,2-a]imidazol-3-ylmethylamines, a novel class of corticotropin-releasing factor receptor type 1 (CRF1R) antagonists” (Bioorg Med Chem Lett, 2010) can be followed below.

The target of experiment [1] is T1, Corticotropin-releasing factor receptor 1 (Homo sapiens, UniProt P34998).
T1 sequence (P34998 whole entry): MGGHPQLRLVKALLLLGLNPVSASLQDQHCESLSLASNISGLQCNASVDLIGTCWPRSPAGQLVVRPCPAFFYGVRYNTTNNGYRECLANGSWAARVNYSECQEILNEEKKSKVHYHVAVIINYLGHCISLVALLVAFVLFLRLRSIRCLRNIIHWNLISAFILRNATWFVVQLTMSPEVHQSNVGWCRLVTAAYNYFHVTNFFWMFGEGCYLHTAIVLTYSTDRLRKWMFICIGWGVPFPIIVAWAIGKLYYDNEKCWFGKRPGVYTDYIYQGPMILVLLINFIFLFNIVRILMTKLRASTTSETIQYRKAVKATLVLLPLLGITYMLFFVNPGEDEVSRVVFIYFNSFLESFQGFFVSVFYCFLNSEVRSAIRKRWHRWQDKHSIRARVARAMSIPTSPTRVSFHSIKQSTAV
The experiment in a line: Displacement of [125I] Tyr-o-CRF from human […] expressed in human IMR-32 cells after 100 mins. It is filed as cell-based. An outline of the steps:
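Membranes from transformed IMR-32 cells incubated with 100 pM [125I]Tyr-o-CRF and increasing test-compound concentrations, 100 min, 25 °C. Buffer: 50 mM Tris pH 7.2, 10 mM MgCl2, 0.5% BSA, 0.005% Triton X-100, aprotinin, leupeptin. Stopped with ice-cold 50 mM Tris pH 7.4, 0.2% BSA. Nonspecific binding defined with o-CRF. Values given as Ki.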
For orientation: Loss of bound radioactivity is the signal in a displacement assay; it reports binding, not function.

The target of experiment [2] is T2, Corticotropin-releasing factor receptor 1 (Homo sapiens) (UniProt P34998).
T2 sequence (whole entry): T1 sequence (P34998 whole entry)
The experiment in a line: Antagonist activity at human CRF1 receptor expressed in human IMR-32 cells assessed as inhibition of CRF-stimulated cAMP production. It is filed as functional, cell-based. A general note: cAMP levels reflect the balance of adenylyl cyclase and phosphodiesterase activity.

The structures appear in SMILES notation. Calls of active or inactive are those of the source. No rule for the calls is given here.

For `CCCN(CCC(F)(F)F)Cc1c(C(F)(F)F)nc2n(-c3c(C)cc(C)cc3C)c(Cl)cn12`, the Ki in experiment [1] was determined as 12 nM. In addition, in experiment [2], the result was Active.

Molecule `CCCN(Cc1c(C(F)(F)F)nc2n(-c3ccc(C)cc3OC)c(Cl)cn12)CC1CC1` showed a Ki in experiment [1] of 13 nM. In addition, the result in experiment [2] was Active.

With `Cc1cc(C)c(-n2c(Cl)cn3c(CN(CCC(F)(F)F)CC4CC4)c(C(F)(F)F)nc23)c(C)c1`, the affinity in experiment [1] corresponds to a Ki of 16 nM. Also, the outcome in experiment [2] was Active.

`CCCN(Cc1ccc(F)cc1)Cc1c(C(F)(F)F)nc2n(-c3c(C)cc(C)cc3C)c(Cl)cn12` returned a Ki in experiment [1] of 350 nM. Besides, the result in experiment [2] was Active.

In the case of `CCN(Cc1ccccc1)Cc1c(C(F)(F)F)nc2n(-c3c(C)cc(C)cc3C)c(Cl)cn12`, in experiment [1], the Ki turned out to be 350 nM. For the same molecule, the outcome in experiment [2] was Active.

In experiment [1], `CCN(Cc1ccccc1C)Cc1c(C(F)(F)F)nc2n(-c3c(C)cc(C)cc3C)c(Cl)cn12` yielded a Ki of 4800 nM. For the same molecule, the outcome in experiment [2] was Active.

In experiment [1], `Cc1cc(C)c(-n2c(Cl)cn3c(CN(CCc4ccccc4)CC(F)(F)F)c(C(F)(F)F)nc23)c(C)c1` had a Ki of 350 nM. The outcome in experiment [2] was Active.

As to `CCCN(CCC1CC1)Cc1c(C(F)(F)F)nc2n(-c3c(C)cc(C)cc3C)c(Cl)cn12`, in experiment [1], affinity was put at a Ki of 53 nM. Moreover, the result in experiment [2] was Active.

Turning to `Cc1cc(C)c(-n2c(Cl)cn3c(CN4CCC(c5ccccc5)C4)c(C(F)(F)F)nc23)c(C)c1` (centres undefined), the affinity in experiment [1], expressed as Ki, was 610 nM. Besides, the outcome in experiment [2] was Active.

`Cc1cc(C)c(-n2c(Cl)cn3c(CN(CC4CC4)CC(F)(F)F)c(C(F)(F)F)nc23)c(C)c1` registered a Ki in experiment [1] of 5.2 nM. Also, in experiment [2], the result was Active.

Regarding `CCN(Cc1c(C(F)(F)F)nc2n(-c3c(C)cc(C)cc3C)c(Cl)cn12)CC1CC1`, the Ki in experiment [1] was determined as 9 nM. Besides, the result in experiment [2] was Active.

In turn, `Cc1cc(C)c(-n2c(Cl)cn3c(CN4CCCC4Cc4ccccc4)c(C(F)(F)F)nc23)c(C)c1` (centres undefined) displayed a Ki in experiment [1] of 190 nM. In experiment [2], the outcome was Active.

`Cc1cc(C)c(-n2c(Cl)cn3c(CN4CCCC(C)C4)c(C(F)(F)F)nc23)c(C)c1` (centres undefined) yielded an inhibitory constant (Ki) in experiment [1] of 5800 nM. Also, the outcome in experiment [2] was Active.

In the case of `CCCN(Cc1c(C(F)(F)F)nc2n(-c3c(C)cc(C)cc3C)c(Cl)cn12)CC1CC1`, the Ki in experiment [1] is 9.1 nM. Moreover, the result in experiment [2] was Active.

Turning to `CCCN(Cc1ccc(Cl)cc1)Cc1c(C(F)(F)F)nc2n(-c3c(C)cc(C)cc3C)c(Cl)cn12`, the Ki in experiment [1] worked out at 28 nM. For the same molecule, in experiment [2], the outcome was Active.

With `Cc1cc(C)c(-n2c(Cl)cn3c(CN(C)Cc4ccco4)c(C(F)(F)F)nc23)c(C)c1`, the Ki in experiment [1] is 180 nM. In addition, the outcome in experiment [2] was Active.

Consider `Cc1cc(C)c(-n2c(Cl)cn3c(CN(CC4CCC4)CC(F)(F)F)c(C(F)(F)F)nc23)c(C)c1`, for which the Ki in experiment [1] is 13 nM. Further, the outcome in experiment [2] was Active.

`CCCCN(Cc1ccccc1)Cc1c(C(F)(F)F)nc2n(-c3c(C)cc(C)cc3C)c(Cl)cn12` showed a Ki in experiment [1] of 130 nM. In addition, in experiment [2], the outcome was Active.

For the molecule `Cc1cc(C)c(-n2c(Cl)cn3c(CN4CCOCC4)c(C(F)(F)F)nc23)c(C)c1`, in experiment [1], affinity was put at a Ki of 1700 nM. The outcome in experiment [2] was Active.

For `CCN(Cc1ccc(Cl)c(Cl)c1)Cc1c(C(F)(F)F)nc2n(-c3c(C)cc(C)cc3C)c(Cl)cn12`, in experiment [1], the Ki was determined as 580 nM. Besides, the result in experiment [2] was Active.

`CCCN(Cc1cccc(F)c1)Cc1c(C(F)(F)F)nc2n(-c3c(C)cc(C)cc3C)c(Cl)cn12` returned a Ki in experiment [1] of 260 nM. Moreover, the outcome in experiment [2] was Active.

On to `Cc1cc(C)c(-n2c(Cl)cn3c(CN(C)Cc4ccccc4)c(C(F)(F)F)nc23)c(C)c1`, for which the Ki in experiment [1] came out at 160 nM. Moreover, the result in experiment [2] was Active.

Consider `Cc1cc(C)c(-n2c(Cl)cn3c(CN(CCC4CC4)CC(F)(F)F)c(C(F)(F)F)nc23)c(C)c1`, for which the affinity in experiment [1] corresponds to a Ki of 6.3 nM. For the same molecule, the outcome in experiment [2] was Active.

Consider `Cc1cc(C)c(-n2c(Cl)cn3c(CN4CCCCC4C)c(C(F)(F)F)nc23)c(C)c1` (centres undefined), for which, in experiment [1], the Ki stood at 1600 nM. Further, the outcome in experiment [2] was Active.

Regarding `Cc1cc(C)c(-n2c(Cl)cn3c(CN(CCC(F)(F)F)Cc4ccccc4)c(C(F)(F)F)nc23)c(C)c1`, the affinity in experiment [1], expressed as Ki, was 43 nM. Besides, in experiment [2], the result was Active.

In experiment [1], `Cc1cc(C)c(-n2c(Cl)cn3c(CN(CCc4ccccc4)CCC(F)(F)F)c(C(F)(F)F)nc23)c(C)c1` gave a Ki of 1900 nM. In addition, in experiment [2], the outcome was Active.

`C=CCN(CCC)Cc1c(C(F)(F)F)nc2n(-c3c(C)cc(C)cc3C)c(Cl)cn12` returned a Ki in experiment [1] of 4.5 nM. The result in experiment [2] was Active.

In the case of `CCCN(Cc1c(C(F)(F)F)nc2n(-c3c(C)cc(C)cc3C)c(Cl)cn12)CC(F)(F)C(F)(F)F`, the Ki in experiment [1] was 440 nM. Also, in experiment [2], the result was Active.

For the molecule `CCCN(CCc1ccccc1)Cc1c(C(F)(F)F)nc2n(-c3c(C)cc(C)cc3C)c(Cl)cn12`, the Ki in experiment [1] was 21 nM. Further, the outcome in experiment [2] was Active.

Molecule `Cc1cc(C)c(-n2c(Cl)cn3c(CN4CCCC4c4ccccc4)c(C(F)(F)F)nc23)c(C)c1` (centres undefined) registered a Ki in experiment [1] greater than 7000 nM. The result in experiment [2] was Active.

In experiment [1], `CCCCN(CC)Cc1c(C(F)(F)F)nc2n(-c3c(C)cc(C)cc3C)c(Cl)cn12` had a Ki of 78 nM. Also, the result in experiment [2] was Active.

In the case of `CCCN(Cc1c(C(F)(F)F)nc2n(-c3c(C)cc(C)cc3Cl)c(Cl)cn12)CC1CC1`, the Ki in experiment [1] amounted to 4.2 nM. Further, the result in experiment [2] was Active.

As for `C=CCN(CC=C)Cc1c(C(F)(F)F)nc2n(-c3c(C)cc(C)cc3C)c(Cl)cn12`, in experiment [1], the affinity, expressed as Ki, was 13 nM. Besides, the result in experiment [2] was Active.

In experiment [1], `CCN(CCC1CC1)Cc1c(C(F)(F)F)nc2n(-c3c(C)cc(C)cc3C)c(Cl)cn12` had a Ki of 13 nM. Also, in experiment [2], the result was Active.

In experiment [1], `CCCN(CCOC)Cc1c(C(F)(F)F)nc2n(-c3c(C)cc(C)cc3C)c(Cl)cn12` displayed a Ki of 32 nM. For the same molecule, the result in experiment [2] was Active.

`Cc1cc(C)c(-n2c(Cl)cn3c(CN(CCC(F)(F)F)Cc4ccc(F)cc4)c(C(F)(F)F)nc23)c(C)c1` displayed a Ki in experiment [1] of 34 nM. The outcome in experiment [2] was Active.

The molecule `Cc1cc(C)c(-n2c(Cl)cn3c(CN(C)CCc4ccccc4)c(C(F)(F)F)nc23)c(C)c1` showed a Ki in experiment [1] of 150 nM. Further, in experiment [2], the outcome was Active.

Regarding `Cc1cc(C)c(-n2c(Cl)cn3c(CN4CC=CCC4)c(C(F)(F)F)nc23)c(C)c1`, the affinity in experiment [1] corresponds to a Ki of 760 nM. Also, the result in experiment [2] was Active.

As to `CCN(CCc1ccccc1)Cc1c(C(F)(F)F)nc2n(-c3c(C)cc(C)cc3C)c(Cl)cn12`, the Ki in experiment [1] is 6 nM. The outcome in experiment [2] was Active.

In experiment [1], `Cc1cc(C)c(-n2c(Cl)cn3c(CN(CCC(F)(F)F)Cc4ccc(Cl)cc4)c(C(F)(F)F)nc23)c(C)c1` yielded a Ki of 12 nM. For the same molecule, the outcome in experiment [2] was Active.

On to `CCCN(CC1CC1)C(=O)c1c(C(F)(F)F)nc2n(-c3c(C)cc(C)cc3C)c(Cl)cn12`, for which the Ki in experiment [1] came to 33 nM. Further, the result in experiment [2] was Active.

Turning to `Cc1cc(C)c(-n2c(Cl)cn3c(CN(C)CCc4ccccn4)c(C(F)(F)F)nc23)c(C)c1`, in experiment [1], the Ki was 4300 nM. Further, the result in experiment [2] was Active.

As a reminder, the Ki is the equilibrium dissociation constant of an inhibitor or competing ligand from its target.
